According to ChEMBL document CHEMBL4219195, “Discovery of a quinoline-based phenyl sulfone derivative as an antitrypanosomal agent” (Bioorg Med Chem Lett, 2018):
The source made the active and inactive calls. The rule behind the calls is not given here.

Legend:
Trypanosoma brucei [1] = test: Antitrypanosomal activity against Trypanosoma brucei 427 bloodstream forms assessed as parasitic growth inhibition after 48 hrs by alamar blue assay; format: functional, organism-based; settings: Trypanosoma brucei, 427, 48 h
In short: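 Bloodstream forms in supplemented HMI-9 medium (10% FBS, 10% Serum Plus, cysteine, hypoxanthine, β-mercaptoethanol, thymidine, pyruvate, bathocuproinesulfonate, Tween 80), 5 × 10³ cells/well, compound exposure 48 h in DMSO. Alamar blue then added, 4 h at 37°C; fluorescence ex 530/em 590 nm. Triplicates; IC50 from 0.3–50 μM range; suramin positive control.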

HepG2 = test: Cytotoxicity against human HepG2 cells assessed as decrease in cell viability after 72 hrs by MTT assay; format: cell-based; settings: HepG2, 72 h
In short: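 HepG2 cells kept in DMEM:F12 with 10% FBS, pen/strep and 0.0125% Tween 80 at 37°C, 5% CO2. Cells trypsinized, seeded at 5 × 10⁵ cells/mL and left ~24 h, then given compounds in DMSO for 72 h. Medium replaced with MTT-containing medium for 1.5 h; formazan dissolved in DMSO; A550. Triplicates. Controls: 10% SDS, podophyllotoxin.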

[2] = biological target: Rhodesain (Trypanosoma brucei rhodesiense) (UniProt Q95PM0); test: Inhibition of Trypanosoma brucei rhodesain expressed in Pichia pastoris at 20 uM using Z-phe-Arg-AMC as substrate preincubated for 1 hr followed by substrate addition by fluorescence assay
Sequence of Rhodesain (Trypanosoma brucei rhodesiense) (Q95PM0 1-450): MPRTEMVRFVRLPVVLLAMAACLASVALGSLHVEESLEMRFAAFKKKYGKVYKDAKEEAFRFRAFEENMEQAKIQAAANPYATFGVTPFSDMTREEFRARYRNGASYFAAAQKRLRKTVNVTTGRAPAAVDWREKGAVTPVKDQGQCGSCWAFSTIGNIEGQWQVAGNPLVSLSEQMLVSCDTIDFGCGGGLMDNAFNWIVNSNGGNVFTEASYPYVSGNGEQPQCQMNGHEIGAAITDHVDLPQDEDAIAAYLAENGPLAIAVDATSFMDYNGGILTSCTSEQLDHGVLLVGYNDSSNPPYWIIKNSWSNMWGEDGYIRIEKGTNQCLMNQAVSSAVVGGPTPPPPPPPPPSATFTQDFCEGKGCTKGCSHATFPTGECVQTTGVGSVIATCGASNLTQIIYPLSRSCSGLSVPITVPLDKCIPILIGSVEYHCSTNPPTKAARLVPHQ
In short: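 Enzyme at 0.8 nM final with compound at 20 μM final, 1 h preincubation in 50 mM sodium acetate pH 5.5 with 2 mM DTT and 0.01% Triton X-100. Z-Phe-Arg-AMC (10 μM) then added. Cleavage rate (RFU/sec) read at 25 °C, ex 355/em 460 nm. E-64 (10 μM) served as 100% inhibition control.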

Trypanosoma brucei [3] = test: Antitrypanosomal activity against luciferase expressing Trypanosoma brucei STIB795 bloodstream forms infected in NMRI mouse assessed as parasitic growth inhibition at 50 to 100 mg/kg, ip administered for 4 consecutive days starting at 3 days post infection measured at 24 hrs post dose by live imaging analysis; format: functional, organism-based
In short: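 Groups of four female mice, each inoculated ip with 1 × 10⁴ bloodstream forms. Groups: control, 50 mg/kg/day and 100 mg/kg/day. Dosing ip in water plus 10% DMSO began 3 days post-infection. Parasitemia followed by live imaging. Moribund mice euthanized once parasitemia was detected.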

[4] = biological target: Procathepsin L (Homo sapiens) (UniProt P07711); test: Inhibition of human liver cathepsin L using Z-phe-Arg-AMC as substrate at 0.1 to 125 uM preincubated for 1 hr followed by substrate addition by fluorescence assay
Sequence of Procathepsin L (Homo sapiens) (P07711 114-333 limits assumed): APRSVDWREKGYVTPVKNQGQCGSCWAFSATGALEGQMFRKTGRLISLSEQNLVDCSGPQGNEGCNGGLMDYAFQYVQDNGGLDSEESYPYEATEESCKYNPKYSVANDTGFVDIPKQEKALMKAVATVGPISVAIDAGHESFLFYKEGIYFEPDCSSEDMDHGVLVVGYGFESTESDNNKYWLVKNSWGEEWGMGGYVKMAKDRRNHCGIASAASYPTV
In short: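 Human liver CatL at 0.58 nM in 400 mM sodium acetate pH 5.5 with 8 mM DTT, 4 mM EDTA and 0.01% Triton X-100. Enzyme and compound preincubated 1 h, then Z-Phe-Arg-AMC (20 μM) added. AMC fluorescence rate read at ex 355/em 460 nm, 25 °C.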

[5] = biological target: Rhodesain (Trypanosoma brucei rhodesiense) (UniProt Q95PM0); test: Inhibition of Trypanosoma brucei rhodesain expressed in Pichia pastoris assessed as rato of Kinact to Ki using Z-phe-Arg-AMC as substrate preincubated for 1 hr followed by substrate additon by fluorescence assay
In short: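 Time-dependent inactivation study: rhodesain mixed with inhibitor (0, 0.06, 0.12, 0.24, 0.97, 3.9 μM) in assay buffer (50 mM sodium acetate pH 5.5, 2 mM DTT, 0.01% Triton X-100). Aliquots drawn every 10 min, assayed with 10 μM Z-Phe-Arg-AMC, RFU/sec followed 7 min at 25 °C (ex 355/em 460 nm). Analysed by pseudo-first-order inhibition plots.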

Rhodesain = Rhodesain (Trypanosoma brucei rhodesiense, UniProt Q95PM0); test: Inhibition of Trypanosoma brucei rhodesain expressed in Pichia pastoris using Z-phe-Arg-AMC as substrate preincubated for 1 hr followed by substrate addition by fluorescence assay
Sequence of Rhodesain (Q95PM0 whole entry): as the sequence (Q95PM0 1-450) above
In short: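 Rhodesain at 0.8 nM final was pre-incubated 1 h with compound at 20 μM final in 50 mM sodium acetate pH 5.5, 2 mM DTT, 0.01% Triton X-100. Then 10 μM Z-Phe-Arg-AMC was added, and cleavage was read as RFU/sec at 25 °C (ex 355/em 460 nm). E-64 (10 μM) defined 100% inhibition.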

SMILES | IC50 (Trypanosoma brucei [1]) | inhibition [2] | IC50 (HepG2) | Activity (Trypanosoma brucei [3]) | inhibition [4] | Ratio [5] | IC50 (Rhodesain)
CC1(C)C2CC[C@]1(C)C(OC(=O)Cc1ccc(OC/C=C/S(=O)(=O)c3ccccc3)cc1)C2 (some centres not stated) | 7.16 µM | inactive | > 20 µM | – | – | – | –
CCCN1CCC(NC(=O)Cc2ccc(OC/C=C/S(=O)(=O)c3ccccc3)cc2)CC1 | > 20 µM | inactive | > 20 µM | – | – | – | –
CC1(C)[C@H]2CC=C(CCOC(=O)Cc3ccc(OC/C=C/S(=O)(=O)c4ccccc4)cc3)[C@@H]1C2 | 2.01 µM | inactive | > 80 µM | – | – | – | –
O=C(Cc1ccc(OC/C=C/S(=O)(=O)c2ccccc2)cc1)Oc1ccc(C2CCCC2)cc1 | 6.04 µM | inactive | > 20 µM | – | – | – | –
O=C(Cc1ccc(OC/C=C/S(=O)(=O)c2ccccc2)cc1)Oc1ccc(Cc2ccccc2)cc1 | 1.47 µM | inactive | > 80 µM | – | – | – | –
O=C(Cc1ccc(OC/C=C/S(=O)(=O)c2ccccc2)cc1)Oc1ccc2cc(Br)ccc2c1 | 2.18 µM | inactive | > 80 µM | – | – | – | –
CC(C)c1ccc(OC(=O)Cc2ccc(OC/C=C/S(=O)(=O)c3ccccc3)cc2)cc1 | > 20 µM | inactive | > 20 µM | – | – | – | –
O=C(N[C@H](/C=C/S(=O)(=O)c1ccccc1)CCc1ccccc1)c1cccc2cccnc12 | 5.97 µM | Active | > 80 µM | – | inactive | 99 M⁻¹ s⁻¹ | 0.8 µM
COc1cc([C@@H]2c3cc4c(cc3[C@H](O)[C@H]3COC(=O)[C@H]23)OCO4)cc(OC)c1OC [PODOFILOX] | – | – | 0.008 µM | – | – | – | –
CC1(C)[C@@H]2CC[C@@](C)(C2)[C@@H]1OC(=O)Cc1ccc(OC/C=C/S(=O)(=O)c2ccccc2)cc1 | 4.04 µM | inactive | 11.9 µM | – | – | – | –
C[C@H](NC(=O)Cc1ccc(OC/C=C/S(=O)(=O)c2ccccc2)cc1)c1ccc2ccccc2c1 | 5.45 µM | inactive | > 20 µM | – | – | – | –
O=C(Cc1ccc(OC/C=C/S(=O)(=O)c2ccccc2)cc1)NC12CC3CC(CC(C3)C1)C2 | 11.7 µM | inactive | > 20 µM | – | – | – | –
CC1(C)[C@H]2CC=C(CCOC(=O)Cc3ccc(OC/C=C/S(=O)(=O)c4ccccc4)c(Cl)c3)[C@@H]1C2 | 3.04 µM | inactive | > 80 µM | – | – | – | –
CC1=C[C@@H](OC(=O)Cc2ccc(OC/C=C/S(=O)(=O)c3ccccc3)cc2)C2C[C@H]1C2(C)C | > 20 µM | inactive | > 20 µM | – | – | – | –

Now from value to compound, other results behind:

IC50 (Trypanosoma brucei [1]) | inhibition [2] | SMILES | IC50 (HepG2) | Activity (Trypanosoma brucei [3]) | inhibition [4] | Ratio [5] | IC50 (Rhodesain)
0.76 µM | inactive | O=C(Cc1ccc(OC/C=C/S(=O)(=O)c2ccccc2)cc1)Nc1cccc2cccnc12 | > 80 µM | inactive | – | – | –
> 20 µM | inactive | CC(C)CCC[C@@H](C)[C@H]1CC[C@H]2[C@@H]3CC[C@H]4C[C@@H](OC(=O)Cc5ccc(OC/C=C/S(=O)(=O)c6ccccc6)cc5)CC[C@]4(C)[C@H]3CC[C@]12C | > 20 µM | – | – | – | –
0.004 µM | – | Cc1ccc(C(=O)Nc2ccc(S(=O)(=O)O)c3cc(S(=O)(=O)O)cc(S(=O)(=O)O)c23)cc1NC(=O)c1cccc(NC(=O)Nc2cccc(C(=O)Nc3cc(C(=O)Nc4ccc(S(=O)(=O)O)c5cc(S(=O)(=O)O)cc(S(=O)(=O)O)c45)ccc3C)c2)c1 [SURAMIN] | – | – | – | – | –
7.03 µM | inactive | CC1(C)C2CC=C(CCOC(=O)Cc3ccc(OC/C=C/S(=O)(=O)c4ccccc4)cc3F)C1C2 (configuration not stated) | > 20 µM | – | – | – | –
> 20 µM | inactive | O=C(Cc1ccc(OC/C=C/S(=O)(=O)c2ccccc2)cc1)Oc1ccc(C(F)(F)F)cc1 | > 20 µM | – | – | – | –
> 20 µM | inactive | CN1CCC(NC(=O)Cc2ccc(OC/C=C/S(=O)(=O)c3ccccc3)cc2)CC1 | > 20 µM | – | – | – | –
5.62 µM | inactive | C[C@H](OC(=O)Cc1ccc(OC/C=C/S(=O)(=O)c2ccccc2)cc1)c1ccc2ccccc2c1 | > 20 µM | – | – | – | –
5.63 µM | inactive | O=C(Cc1ccc(OC/C=C/S(=O)(=O)c2ccccc2)cc1)OC1CCC[C@@H]2CCCC[C@H]12 (some centres not stated) | > 20 µM | – | – | – | –
> 20 µM | inactive | CC1(C)C2CC=C(COC(=O)Cc3ccc(OC/C=C/S(=O)(=O)c4ccccc4)cc3)C1C2 (configuration not stated) | > 20 µM | – | – | – | –
10.8 µM | inactive | CC1(C)C2CC[C@]1(C)C(NC(=O)Cc1ccc(OC/C=C/S(=O)(=O)c3ccccc3)cc1)C2 (some centres not stated) | > 20 µM | – | – | – | –
